Experimental data taken from publication PMC6970276 (OncoTargets and therapy, 2020).

Experiments:
[1] = test system: K1 xenografts; assay: SPECT/CT imaging of K1 xenografts; assay type: in vivo, nude mice; conditions: SPECT ROI, 24h after tail vein injection of 37 MBq; tumor-bearing mouse
Method in brief: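 Female nude mice bearing K1 xenografts (over 1 cm3) received 37 MBq of the 177Lu-labelled test compound in 100 μL by tail vein. Static SPECT/CT imaging at 4, 12, 24 and 48 h, prone: high-energy collimation, 113 and 208 keV peaks, 256 × 256 matrix, 10-min acquisitions. T/NT was calculated from regions of interest. CT fusion was done at the clearest time point.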

[2] = Stability test of purified probes in human serum; assay type: in vitro ADME; conditions: 48 h, purified probe, radio-TLC, saline/acetone 1:1, Figure 2
Method in brief: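 Purified 177Lu-labelled probes were held at room temperature and in human serum. Radiochemical purity was sampled at 1, 4, 12, 24 and 48 h by radio-TLC, developed in saline/acetone 1:1 (v/v) and read on a TLC imaging scanner.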

[3] = test system: K1 xenografts; assay: Therapeutic evaluation in tumor-bearing nude mice; assay type: in vivo
Method in brief: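 K1 xenograft-bearing nude mice, randomised into three groups (n = 5). Each group received tail-vein injections (100 μL) every 4 days, three times: radiolabelled test compound (11.1 MBq/5 μg), unlabelled test compound (5 μg) or 0.9% saline. Followed for 45 days. Tumour volume = a × b²/2 (long, short diameters). Growth curves compared by repeated-measures analysis, survival by log-rank test.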

[4] = Biodistribution in tumor-bearing nude mice; assay type: in vivo; conditions: for tissue uptake at 4 h / tissue uptake at 12 h / tissue uptake at 24 h / tissue uptake at 48 h: female, nude, mouse, iv, 1.85 MBq, total radioactivity; for Tumor/Blood: ratio, n=3
Method in brief: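 Female nude mice bearing subcutaneous K1 tumours (5 × 10^6 cells, right forelimb), used once tumours exceeded 1 cm3. The 177Lu-labelled test compound (1.85 MBq in 100 μL) was injected into the tail vein, n = 3 per time point. Mice were killed at 4, 12, 24 and 48 h. Blood, tumour and organs (including brain, bone, heart) were weighed and gamma-counted. %ID/g = tissue counts/(injected counts × tissue mass) × 100%.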

[5] = test system: K1 cells; assay: In vitro retention assay in K1 cells; assay type: cell-based; conditions: 6 hrs loading, medium replaced, 2, 4, 6 and 8 hrs, γ-counter

Q: Which “T/NT (target/non-target) value” [1] does the source give for `Cc1cn(CC(=O)N(CCNC(=O)COCCOCCNC(=O)COCCOCCNC(=O)CN2CCN(CC(=O)O)CCN(CC(=O)O)CCN(CC(=O)O)CC2)CC(=O)NCCN(CC(=O)NCCN(CC(=O)NCCN(CC(=O)NCCN(CC(=O)NCCN(CC(=O)NCCN(CC(=O)NCCN(CC(=O)NCCN(CC(=O)NCCN(CC(N)=O)C(=O)Cn2cnc3c(N)ncnc32)C(=O)Cn2cnc3c(N)ncnc32)C(=O)Cn2cnc3c(=O)[nH]c(N)nc32)C(=O)Cn2cnc3c(N)ncnc32)C(=O)Cn2ccc(N)nc2=O)C(=O)Cn2cnc3c(=O)[nH]c(N)nc32)C(=O)Cn2cc(C)c(=O)[nH]c2=O)C(=O)Cn2cnc3c(=O)[nH]c(N)nc32)C(=O)Cn2cnc3c(N)ncnc32)c(=O)[nH]c1=O` [^177Lu-asPNA, ^177Lu-DOTA-anti-CITED1-PNA, metal not drawn] here?
A: 5.11

Q: What about the “Radiochemical purity (%)” value [2] of the same compound?
A: above 91%

Q: What about the “tumor growth rate and volume vs asPNA and saline groups” value ([3]; 18 days after injection, n = 5, volume a × b^2/2) of the same compound?
A: about two-fold smaller

Q: And the “median survival time longer than those of the other two groups” value ([3]; vs asPNA and saline groups, n = 5)?
A: at least 13 days

Q: What about the tissue uptake at 4 h ([4]; bone) of the same compound?
A: 2.58 ± 0.63 %ID/g

Q: And the tissue uptake at 12 h ([4]; bone)?
A: 1.51 ± 0.55 %ID/g

Q: And the tissue uptake at 24 h ([4]; bone)?
A: 1.03 ± 0.68 %ID/g

Q: And the tissue uptake at 48 h ([4]; bone)?
A: 0.52 ± 0.23 %ID/g

Q: And the tissue uptake at 4 h ([4]; brain)?
A: 1.53 ± 0.68 %ID/g

Q: And the tissue uptake at 12 h ([4]; brain)?
A: 0.42 ± 0.36 %ID/g

Q: What about the tissue uptake at 24 h ([4]; brain) of the same compound?
A: 0.39 ± 0.77 %ID/g

Q: What about the tissue uptake at 48 h ([4]; brain) of the same compound?
A: 0.33 ± 0.59 %ID/g

Q: What about the tissue uptake at 4 h ([4]; heart) of the same compound?
A: 3.67 ± 0.82 %ID/g

Q: And the tissue uptake at 12 h ([4]; heart)?
A: 3.33 ± 0.25 %ID/g

Q: What about the tissue uptake at 24 h ([4]; heart) of the same compound?
A: 1.53 ± 0.36 %ID/g

Q: And the tissue uptake at 48 h ([4]; heart)?
A: 0.54 ± 0.39 %ID/g

Q: And the tissue uptake at 4 h ([4]; intestines)?
A: 4.92 ± 0.45 %ID/g

Q: And the tissue uptake at 12 h ([4]; intestines)?
A: 3.17 ± 1.5 %ID/g

Q: And the tissue uptake at 24 h ([4]; intestines)?
A: 3.03 ± 0.87 %ID/g

Q: And the tissue uptake at 48 h ([4]; intestines)?
A: 0.85 ± 0.27 %ID/g

Q: And the tissue uptake at 4 h ([4]; kidney)?
A: 13.8 ± 1.46 %ID/g

Q: What about the tissue uptake at 12 h ([4]; kidney) of the same compound?
A: 5.96 ± 1.32 %ID/g

Q: What about the tissue uptake at 24 h ([4]; kidney) of the same compound?
A: 2.06 ± 0.49 %ID/g

Q: And the tissue uptake at 48 h ([4]; kidney)?
A: 0.87 ± 0.41 %ID/g

Q: And the tissue uptake at 4 h ([4]; liver)?
A: 13.2 ± 1.26 %ID/g

Q: What about the tissue uptake at 12 h ([4]; liver) of the same compound?
A: 2.42 ± 0.13 %ID/g

Q: What about the tissue uptake at 24 h ([4]; liver) of the same compound?
A: 1.81 ± 0.41 %ID/g

Q: What about the tissue uptake at 48 h ([4]; liver) of the same compound?
A: 1.53 ± 0.23 %ID/g

Q: What about the tissue uptake at 4 h ([4]; lung) of the same compound?
A: 4.21 ± 0.27 %ID/g

Q: What about the tissue uptake at 12 h ([4]; lung) of the same compound?
A: 1.86 ± 0.87 %ID/g

Q: And the tissue uptake at 24 h ([4]; lung)?
A: 1.66 ± 0.52 %ID/g

Q: What about the tissue uptake at 48 h ([4]; lung) of the same compound?
A: 1.07 ± 0.41 %ID/g

Q: And the tissue uptake at 4 h ([4]; muscle)?
A: 2.13 ± 0.37 %ID/g

Q: What about the tissue uptake at 12 h ([4]; muscle) of the same compound?
A: 1.21 ± 0.69 %ID/g

Q: And the tissue uptake at 24 h ([4]; muscle)?
A: 0.99 ± 0.21 %ID/g

Q: And the tissue uptake at 48 h ([4]; muscle)?
A: 0.75 ± 0.18 %ID/g

Q: What about the tissue uptake at 4 h ([4]; spleen) of the same compound?
A: 11 ± 1.07 %ID/g

Q: And the tissue uptake at 12 h ([4]; spleen)?
A: 4.62 ± 0.58 %ID/g

Q: And the tissue uptake at 24 h ([4]; spleen)?
A: 2.07 ± 0.62 %ID/g

Q: What about the tissue uptake at 48 h ([4]; spleen) of the same compound?
A: 1.14 ± 0.14 %ID/g

Q: What about the tissue uptake at 4 h ([4]; stomach) of the same compound?
A: 4.92 ± 0.26 %ID/g

Q: And the tissue uptake at 12 h ([4]; stomach)?
A: 2.34 ± 0.42 %ID/g

Q: What about the tissue uptake at 24 h ([4]; stomach) of the same compound?
A: 2.05 ± 1.03 %ID/g

Q: What about the tissue uptake at 48 h ([4]; stomach) of the same compound?
A: 0.58 ± 0.27 %ID/g

Q: And the tissue uptake at 4 h ([4]; tumor)?
A: 5.78 ± 0.87 %ID/g

Q: What about the tissue uptake at 12 h ([4]; tumor) of the same compound?
A: 5.47 ± 1.03 %ID/g

Q: What about the tissue uptake at 24 h ([4]; tumor) of the same compound?
A: 4.93 ± 0.47 %ID/g

Q: And the tissue uptake at 48 h ([4]; tumor)?
A: 3.05 ± 0.66 %ID/g

Q: What about the tissue uptake at 4 h ([4]; whole blood) of the same compound?
A: 9.45 ± 1.1 %ID/g

Q: And the tissue uptake at 12 h ([4]; whole blood)?
A: 5.76 ± 0.46 %ID/g

Q: What about the tissue uptake at 24 h ([4]; whole blood) of the same compound?
A: 1.98 ± 0.41 %ID/g

Q: What about the tissue uptake at 48 h ([4]; whole blood) of the same compound?
A: 1.77 ± 0.99 %ID/g

Q: And the Tumor/Blood ([4]; 4h after tail vein injection of 1.85 MBq, tumor-bearing nude mice)?
A: 0.61±1.24

Q: And the Tumor/Blood ([4]; 12h after tail vein injection of 1.85 MBq, tumor-bearing nude mice)?
A: 0.95±0.97

Q: What about the “blood-brain barrier passage (brain tissue uptake)” value ([4]; tumor-bearing nude mice, from radioactive marker uptake in brain tissue) of the same compound?
A: could not cross the blood-brain barrier

Q: And the cellular retention [5]?
A: remains in these cells for an extended period of time
